# Rows were chosen to be rich in hits. Some 2.2% of all compounds tested hit in one or more screens of this group.
# E-sel inducer – induces E-selectin expression in human endothelial cells; P16581; activation, % at 7.58 µM; HUVEC E-selectin immunofluorescence imaging; normalized: neutral wells 0, TNF-alpha wells 100; hit rate 0.37% among 260,000;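 active = mean E-selectin-positive cell signal at least 10% of the positive control, reached in at least 60% of replicates, without over 20% cell loss; inconclusive = no rule given, readout overlaps actives, possibly toxicity-flagged; inactive = the rest, including those meeting only one limit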
# Target sequence (P16581 whole entry, looked up): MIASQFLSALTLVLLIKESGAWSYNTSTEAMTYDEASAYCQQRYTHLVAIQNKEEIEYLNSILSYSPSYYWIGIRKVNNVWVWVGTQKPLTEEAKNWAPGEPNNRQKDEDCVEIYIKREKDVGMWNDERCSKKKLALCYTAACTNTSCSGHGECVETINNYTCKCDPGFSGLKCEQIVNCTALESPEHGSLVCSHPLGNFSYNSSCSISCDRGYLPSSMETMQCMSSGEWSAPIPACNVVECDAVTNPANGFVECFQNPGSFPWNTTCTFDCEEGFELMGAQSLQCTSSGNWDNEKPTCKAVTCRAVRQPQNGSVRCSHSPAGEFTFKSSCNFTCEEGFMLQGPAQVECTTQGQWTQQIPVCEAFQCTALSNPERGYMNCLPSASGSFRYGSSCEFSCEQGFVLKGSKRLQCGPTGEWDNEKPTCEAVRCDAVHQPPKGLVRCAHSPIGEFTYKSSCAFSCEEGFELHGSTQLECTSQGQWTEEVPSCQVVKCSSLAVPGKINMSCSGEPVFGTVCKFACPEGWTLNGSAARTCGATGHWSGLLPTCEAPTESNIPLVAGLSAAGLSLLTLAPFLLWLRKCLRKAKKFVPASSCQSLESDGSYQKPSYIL
#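 Material: HUVEC primary endothelial cells; Amount: 3,000 cells per well; Dosing: single concentration; Medium: EGM-2 growth medium on 0.1% gelatin-coated wells; Read-out basis: percent E-selectin-positive cells; Signal: immunofluorescence imaging; Control set: TNF-alpha, DMSO.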
# DENV2 CPE rescue – inhibitors of DENV2 cytopathic effect; DENV2-infected cells, cytopathic effect rescue, plate reader; CPE inhibition, % at 9.99 µM; hit rate 1.7% among 350,000; AID 651640; in the data active = CPE inhibition above about 20%, passing the limit was not always enough; inconclusive = no clear call, values can overlap the other calls; tested in BHK-21 cells;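 note: 0% = median of neutral control wells and 100% = median of positive control wells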
# Statin myotox sup – suppression of simvastatin myotoxicity; rescue of ATP level, % at 7.49 µM; C2C12 myotubes + simvastatin, ATP luminescence, 48 h; scaled: DMSO 0, geranylgeraniol control 100; hit rate 0.78% among 330,000; AID 602340;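 active = mean ATP rescue above about 67%, or every replicate alone reaching that limit, limit read from the data, passing the limit was not always enough; inconclusive = no clear call, values can overlap the other calls; inactive = mean under the limit and some replicate under it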;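 note: myotubes were challenged with 10 µM simvastatin during compound exposure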
# * marks the source's active call; other numbers are inactive results; ? = inconclusive; . = no result given; ! = a repeat was not active.
SMILES,E-sel inducer,DENV2 CPE rescue,Statin myotox sup
Cc1noc(C)c1NC(=O)N(C)C[C@@H]1Oc2c(NC(=O)Nc3ccc(C(F)(F)F)cc3)cccc2C(=O)N([C@H](C)CO)C[C@@H]1C,0,10,22
CCCC(=O)N1CC2(C1)CN(C(=O)C1CCC1)[C@@H](CO)c1[nH]c3cc(OC)ccc3c12,0,13,.
CCN1[C@@H]2c3ccc(-c4ccccc4F)c(=O)n3C[C@H]1[C@H](CO)[C@H]2C(=O)N1CCCCC1,0,7,-10
CC(=O)N1[C@H](C(=O)NC2CCC2)[C@@H](CO)[C@@H]2Cn3c(ccc(-c4ccc(F)cc4)c3=O)[C@@H]21,0,-10,-9
CC(C)NC(=O)N(C)C[C@@H]1Oc2c(NS(=O)(=O)c3cccs3)cccc2C(=O)N([C@@H](C)CO)C[C@H]1C,0,-8,-11
COc1ccc(S(=O)(=O)Nc2ccc3c(c2)C(=O)N([C@@H](C)CO)C[C@@H](C)[C@H](CN(C)Cc2ccc4c(c2)OCO4)OCCCC[C@@H](C)O3)cc1,2,56*,54
CCOC(=O)[C@@H]1[C@H]2COc3ccc(Br)cc3[C@@H]2N2C(=O)N(c3cccc(Cl)c3)C(=O)[C@@]12C,0,68*,-7
O=C(NCc1ccccc1)c1cc(C2CCCCN2C(=O)CCCc2ccccc2)on1 (centres undefined),0,-4,-1
CC(C)CC(C(=O)Nc1cccc(O)c1)N1C(=O)c2ccccc2C1=O (centres undefined),0,-2,15
Cc1ccccc1S(=O)(=O)N1CC[C@@H]2[C@@H](CO)Nc3ccc(-c4ccccc4F)cc3[C@@H]21,-1,42*,-27
CCCC(=O)OC[C@H]1CN(C2CCCC2)S(=O)(=O)c2c(Oc3ccccc3)cccc2O1,8,-3,.
CC(/C=N/NC(=O)c1c(Br)cnn1C)=C\c1ccccc1,0,.,.
O=C(C[C@@H]1CC[C@H](NC(=O)Nc2ccc3c(c2)OCO3)[C@@H](CO)O1)NCc1ccc2c(c1)OCO2,0,24*,-3
COC(=O)c1cc(=O)n(Cc2ccco2)c(=Nc2ccc(F)c(Cl)c2)s1,.,-1,6
O=C(Nc1nc(-c2ccc(Br)cc2)cs1)c1cccnc1,0,8,.
O=C(C[C@H]1CC[C@H]2[C@@H](COC[C@H](O)CN2CC2CC2)O1)NCc1ccc(Cl)cc1,0,-3,6
C/C=C/c1ccc2c(c1)O[C@@H](CN(C)S(=O)(=O)c1ccc(C)cc1)[C@@H](C)CN([C@@H](C)CO)S2(=O)=O,0,3,53
COc1ccc(CN(C)C[C@H]2OCCCC[C@@H](C)Oc3ccc(NC(=O)CCC(F)(F)F)cc3C(=O)N([C@H](C)CO)C[C@H]2C)cc1,0,-1,.
C[C@H](CO)N1C[C@H](C)[C@@H](CN(C)Cc2ccc(C(=O)O)cc2)Oc2c(NC(=O)c3cnccn3)cccc2C1=O,-3,3,.
COc1ccccc1C(=O)Nc1ccc2c(c1)C(=O)N(C)C[C@H](OC)[C@H](C)CN(C)[C@@H](C)CO2,0,-8,4
Cc1noc(C)c1NC(=O)Nc1ccc2c(c1)C(=O)N([C@H](C)CO)C[C@H](C)[C@H](CN(C)C(=O)NC1CCCCC1)OCCCC[C@@H](C)O2,0,31*!,13
CCC(c1nnnn1C1CCCC1)N1CCN(c2ccccc2F)CC1 (centres undefined),.,.,124*
O=C(NC(=S)Nc1nc(-c2ccc(Br)cc2)cs1)c1cccnc1,.,.,254*
CCCC(=O)N1CC2(CN(C(=O)NC(C)C)C2)c2c(n(C)c3cc(OC)ccc23)[C@@H]1CO,0,?,.
COC(=O)c1ccc(CN2C(=O)[C@]3(OCCC=C[C@H]3C)c3ccccc32)cc1,?,-2,.
SMILES,E-sel inducer,DENV2 CPE rescue,Statin myotox sup
O=C(C[C@@H]1CC[C@H](NS(=O)(=O)c2ccccc2)[C@@H](CO)O1)NCc1ccccc1F,-1,-3,2
O=C(c1cccc(F)c1)N1CC[C@@H]2[C@@H](CO)Nc3ccc(C#Cc4ccc(F)cc4)cc3[C@@H]21,.,1,-19
Cc1noc(C)c1NC(=O)N(C)C[C@@H]1OCCCC[C@H](C)Oc2ccc(NC(=O)Nc3ccc(C(F)(F)F)cc3)cc2C(=O)N([C@@H](C)CO)C[C@@H]1C,0,30*,7
COc1ccc2c3c(n(C)c2c1)[C@H](CO)N(C(=O)CC1CC1)CC31CCN(C(=O)C2CCCC2)CC1,0,0,.
CCC(C)(NC(=O)CNC(C)=O)C(=O)NC1CCCCC1 (centres undefined),.,.,112*
COc1ccc(NC(=O)Nc2ccc3c(c2)C(=O)N([C@H](C)CO)C[C@H](C)[C@@H](CN(C)S(=O)(=O)c2ccc(OC)cc2)O3)cc1,1,26*!,-14
CCCNC(=O)N1[C@@H]2CNC[C@H]1C2c1ccc(/C=C/c2ccccc2)cc1 (some centres undefined),0,-12,.
C[C@H](CO)N1C[C@H](C)[C@@H](CN(C)S(=O)(=O)c2ccc(F)cc2)Oc2c(NC(=O)Nc3ccc4c(c3)OCO4)cccc2C1=O,0,-13,7
O=C(CCCCn1c(=O)c2ccccc2n(Cc2ccccc2)c1=O)NC1CCN(Cc2ccccc2)CC1,.,-6,14
C[C@@H]1CCCCO[C@@H](CN(C)Cc2ccccc2)[C@@H](C)CN([C@H](C)CO)C(=O)c2cc(NC(=O)Nc3cccc4ccccc34)ccc2O1,0,21*!,2
CCN(CC(=O)Nc1c(F)cccc1F)C(=O)c1ccc(C(F)(F)F)cc1,0,6,6
COc1ccc(NC(=O)CN2CCOCC2)cc1S(=O)(=O)N1CCCCC1,-1,2,-3
O=C(C[C@H]1CC[C@@H]2[C@H](COC[C@@H](O)CN2Cc2ccc(F)cc2)O1)NCc1ccncn1,0,-5,7
C[C@H](CO)N1C[C@H](C)[C@H](CN(C)S(=O)(=O)c2ccc(Cl)cc2)Oc2c(NS(=O)(=O)c3ccccc3)cccc2C1=O,-1,-10,-15
C[C@@H]1CN([C@@H](C)CO)C(=O)c2cc(C#CC3CCCC3)cnc2O[C@@H]1CN(C)C(=O)C1CCC1,-1,-4,.
CCC(=O)Nc1ccc2c(c1)OC[C@@H](C)N(C(C)=O)C[C@H](C)[C@H](OC)CN(C)C2=O,0,27*,-7
COc1ccc(S(=O)(=O)Nc2ccc3c(c2)CC(=O)N([C@@H](C)CO)C[C@H](C)[C@@H](CN(C)Cc2ccc(Cl)c(Cl)c2)O3)cc1,0,-8,122*
COCCNC(=O)C[C@@H]1C[C@@H]2c3cc(NC(=O)CC4CC4)ccc3O[C@@H]2[C@@H](CO)O1,0,7,-2
Cc1ccc(Cc2c(-c3ccc(C)cc3)nc3ccc(Cl)cn23)cc1,0,25*,43
OC[C@@H]1[C@@H](c2ccc(-c3ccc(F)cc3)cc2)[C@H]2CN(Cc3ccncc3)CCCCN12,-1,18,4
C[C@@H]1CCCCO[C@H](CN(C)S(=O)(=O)c2ccc(Cl)cc2)[C@@H](C)CN([C@@H](C)CO)C(=O)c2cc(NS(=O)(=O)c3cccs3)ccc2O1,0,69*,.
Cc1cccc(OCCCN2CCC(C(O)(c3ccccc3)c3ccccc3)CC2)c1,0,34*,.
COc1ccccc1-c1ccc([C@H]2[C@H]3CN(C(=O)c4ccncc4)CCCCN3[C@H]2CO)cc1,0,22*,.
CO[C@H]1CC[C@H]2CCN(C)C(=O)CC3(CCCCC3)CN(C)C(=O)c3cc(C#N)ccc3OC[C@H]1O2,0,7,-5
COc1cccc(S(=O)(=O)N[C@H]2CC[C@H](CCN)O[C@@H]2CO)c1,0,-7,-16
COc1ccc(S(=O)(=O)Nc2ccc3c(c2)CC(=O)N([C@H](C)CO)C[C@H](C)[C@@H](CN(C)CC2CC2)O3)cc1,0,-6,5

# Compound activity deposited in PubChem BioAssay by Broad Institute.
